Assay outcomes from PubChem BioAssay.
The list is not random: actives were taken first. Their share in the collection is about 2.2%.
SMARCA2 act = SMARCA2 function activation, primary screen; MG213 cells, MMTV-luciferase reporter, dexamethasone, overnight; activation, % at 9.1 µM; hit rate 1% among 370,000; in the data active = activation above about 7.8%;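 also: 0% = vehicle wells and 100% = reference activator wells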
COUP-TFII inh = blocks human COUP-TFII nuclear receptor; hit rate 0.7% among 370,000; P24468; HEK293T NGFI-A luciferase reporter, luminescence; inhibition, % at 8.6 µM; AID 686940;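 active = inhibition above a per-plate cutoff, mean inhibition of test wells between control levels plus 3 SD, cut at about 38% in these data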;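 also: cells cotransfected with COUP-TFII expression vector driving the NGFI-A reporter; 0% = median of COUP-TF2 test wells and 100% = reporter-only cells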
Target sequence (P24468 whole entry, looked up): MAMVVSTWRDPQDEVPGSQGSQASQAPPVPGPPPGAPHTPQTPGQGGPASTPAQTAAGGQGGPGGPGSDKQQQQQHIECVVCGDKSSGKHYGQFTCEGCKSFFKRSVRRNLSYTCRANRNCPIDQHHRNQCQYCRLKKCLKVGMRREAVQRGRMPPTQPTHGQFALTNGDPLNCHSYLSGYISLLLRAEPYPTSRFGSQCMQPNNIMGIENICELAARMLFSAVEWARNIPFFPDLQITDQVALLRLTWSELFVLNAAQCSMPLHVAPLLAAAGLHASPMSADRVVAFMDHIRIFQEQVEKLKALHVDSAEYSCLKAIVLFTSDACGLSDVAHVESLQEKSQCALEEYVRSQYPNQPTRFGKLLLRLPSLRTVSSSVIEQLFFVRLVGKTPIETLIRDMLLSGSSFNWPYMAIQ
NR2E3 ag-1 = human photoreceptor-specific nuclear receptor agonism; inhibition of corepressor binding, % at 3.98 µM; hit rate 0.35% among 360,000; CHO-S Gal4-NCOR/VP16-NR2E3 two-hybrid, luciferase; AID 602229; Q9Y5X4;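 active = inhibition above the mean of all tested compounds plus 3 SD, cut at about 70% in these data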;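 also: 0% = DMSO with NR2E3 transfected cells and 100% = cells lacking NR2E3 construct; higher means lower luciferase signal from less NR2E3 corepressor binding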
GalR3 antagonist = antagonists of human GalR3. O60755. HEK293 GalR3-CNG cAMP membrane potential fluorescence; galR3 body fused to GalR1 C-terminus. inhibition, % at 3 µM. hit rate 0.44% among 360,000;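 active = inhibition above the screen-wide average plus 3 SD, cut at about 13% in these data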;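 also: forskolin and galanin both at EC90 stimulate the cells; cAMP rise reported by CNG channel membrane potential dye signal; 0% = forskolin plus galanin with DMSO and 100% = forskolin alone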
Target sequence (O60755 1-299 limits assumed): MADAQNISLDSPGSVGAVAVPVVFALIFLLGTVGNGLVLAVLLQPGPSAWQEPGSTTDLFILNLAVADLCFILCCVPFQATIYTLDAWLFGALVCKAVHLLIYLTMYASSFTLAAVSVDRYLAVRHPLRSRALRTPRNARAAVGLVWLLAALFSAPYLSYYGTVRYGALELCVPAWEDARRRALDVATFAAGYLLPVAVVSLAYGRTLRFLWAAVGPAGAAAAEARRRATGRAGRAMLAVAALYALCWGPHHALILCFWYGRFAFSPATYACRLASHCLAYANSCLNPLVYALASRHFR
NR2E3 ag-2 = agonists of human nuclear receptor NR2E3. GST-NR2E3/biotin-RetCOR TR-FRET, 1536-well. hit rate 0.12% among 320,000. Q9Y5X4. inhibition of corepressor binding, % at 4.78 µM;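 active = percent inhibition above the cutoff of mean plus 3 SD of all tested compounds, set per screening campaign, cut at about 20% in these data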;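 also: 0% = DMSO wells and 100% = biotin wells as full block of FRET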
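System: GST-tagged NR2E3 plus biotinylated RetCOR corepressor; Buffer or medium: pH 7.5 Tris-based buffer; Probe or stimulus: RetCOR corepressor, biotinylated, 7 nM; Doses: compound at 4.8 µM, single dose; Schedule: 5 h incubation at 4 °C; Technique: time-resolved FRET; Evaluation: percent inhibition of TR-FRET ratio; Replication: one well per compound, singlicate testing.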
NR2E3 ag confirm-1 = confirmation of human NR2E3 nuclear receptor agonists; shares compounds with NR2E3 ag-2; cell-free NR2E3 corepressor release, TR-FRET, 5 h; activation (reported as inhibition), % at 3.98 µM; hit rate 39% among 360; in the data active = activation above about 20%
PPARg-NCOR2 ag = PPARg-NCOR2 interaction agonism, NR2E3 counter-screen. shares compounds with NR2E3 ag-2. TR-FRET PPARg-NCOR2 coregulator interaction, biochemical. inhibition, % at 3.98 µM. hit rate 45% among 360; in the data active = inhibition above about 20%;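 also: 0% = DMSO vehicle and 100% = wells without protein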
NR2E3 ag confirm-2 = NR2E3 agonism confirmed in two-hybrid assay | shares compounds with NR2E3 ag-1 | CHO-S mammalian two-hybrid NR2E3-NCOR, luciferase luminescence | inhibition, % at 3.98 µM | hit rate 51% among 2,300 | AID 624378;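 active = average inhibition above a cutoff equal to the mean inhibition of all tested compounds plus one SD, cut at about 70% in these data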;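 also: 0% = DMSO in NR2E3 cells and 100% = DMSO in cells lacking NR2E3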
VP16 counter = counter-screen for NR2E3 agonists: GAL4-VP16 reporter inhibitors; shares compounds with NR2E3 ag-1; CHO-S GAL4-VP16 luciferase reporter, luminescence; inhibition, % at 3.98 µM; hit rate 29% among 2,300;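 active = mean inhibition above a cutoff equal to the average over all tested compounds plus one standard deviation, cut at about 70% in these data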;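 also: luciferase from a UAS reporter driven by GAL4-VP16 transactivation; 0% = DMSO with VP16-transfected cells and 100% = DMSO with cells lacking VP16; higher means less reporter light so more repression of VP16 activity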
SMARCA2 conf = SMARCA2 activation, confirmation screen. hit rate 30% among 3,500. activation, % at 9.1 µM. MG213 cells, MMTV-luciferase with dexamethasone, luminescence, overnight; MG213 cells expressing E1A, Rb sequestered; DMSO wells 0%, reference activator 100%. shares compounds with SMARCA2 act;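 active = activation above its plate's cutoff, the mean activation of tested wells plus 3 SD, cut at about 7.9% in these data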
GAL4-VP16 Luc = activates GAL4-VP16 luciferase, flagging SMARCA2 activator hits. shares compounds with SMARCA2 act. HEK293 GAL4-VP16 pG5luc reporter, luciferase luminescence; scaled: DMSO wells 0%, SAHA wells 100%. hit rate 41% among 3,500. AID 686939. activation, % at 9.1 µM;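 active = activation above the solvent-only control well mean plus 3 SD, averaged across control plates, cut at about 5.2% in these data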
VP16 Luc counter = counter-screen for COUP-TFII antagonists: inhibitors of VP16. shares compounds with COUP-TFII inh. HEK293 Gal4-VP16 luciferase reporter, luminescence. inhibition, % at 8.5 µM. hit rate 25% among 2,500. AID 687007; in the data active = inhibition above about 13%
COUP-TFII conf = confirmation of human COUP-TFII (NR2F2) inhibitors; shares compounds with COUP-TFII inh; HEK293 NGFI-A luciferase reporter, luminescence; inhibition, % at 8.5 µM; hit rate 45% among 2,500; AID 687008;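 active = mean inhibition over three repeats above a set limit taken from the earlier primary screen, cut at about 38% in these data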;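 also: 100% = cells given the luciferase reporter alone without the COUP-TF2 vector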
Numbers without * were called inactive; . = no result shown.

SMILES | SMARCA2 act | COUP-TFII inh | NR2E3 ag-1 | GalR3 antagonist | NR2E3 ag-2 | NR2E3 ag confirm-1 | PPARg-NCOR2 ag | NR2E3 ag confirm-2 | VP16 counter | others
COc1cc(C=Nn2c(-c3n[nH]c4c3CCC4)n[nH]c2=S)ccc1OCc1ccccc1 | -2 | -5 | . | . | . | . | . | . | .
CC(C)c1ccc(C(=O)Nc2cc(Cl)ccc2C(=O)O)cc1 | . | 7 | . | . | . | . | . | . | .
CCC(C)CNC(=O)c1oc(=O)c2ccccc2c1-c1ccc(C)cc1 (centres undefined) | -2 | 3 | . | . | . | . | . | . | .
COc1ccc(S[C@]2(C(=O)N3CCCC3)CC(=O)N(c3ccccc3OC)[C@@H]2c2ccc(OC)cc2)cc1 | -3 | 25 | . | . | . | . | . | . | .
OC[C@@H]1CN(Cc2ccc(-c3ccccc3)cc2)C[C@H](n2cnc3c(NC4CCC4)ncnc32)O1 | -5 | 69* | 80* | 3 | . | . | . | 91* | 79* | VP16 Luc counter=-4;COUP-TFII conf=45*
CCC1CCCCN1S(=O)(=O)c1ccc(NC(=O)c2ccncc2)cc1 (centres undefined) | -4 | 61* | 96* | -1 | 1 | . | . | 67 | 63 | VP16 Luc counter=7;COUP-TFII conf=57*
COc1ccc(OC)c(C2C(C(=O)c3cc4ccccc4o3)=C(O)C(=O)N2c2cc(C)on2)c1 (centres undefined) | -1 | 3 | -28 | -2 | 24* | 17 | 11 | . | .
Cc1cc(C(=O)CN2C(=O)c3ccccc3S2(=O)=O)c(C)n1-c1ccccc1 | -5 | 35 | -28 | -3 | 3 | . | . | . | .
Cc1c(Cl)cccc1NC(=O)CN1CCN(CCO)CC1 | 2 | -13 | -7 | -6 | 0 | . | . | . | .
Cn1nc(-c2ccccn2)nc2c(=O)n(C)c(=O)nc1-2 | -12 | 54* | 107* | -11 | 41* | 33* | 57* | 63 | 64 | VP16 Luc counter=30*;COUP-TFII conf=33
COCC(C)n1c(C)cc(C(=O)CSc2nc3ccccc3c(=O)[nH]2)c1C (centres undefined) | -3 | 28 | 51 | 1 | 1 | . | . | 64 | 52
Cc1ccc(C(=O)c2ccccc2C(=O)O)cc1C | -2 | 1 | -6 | -2 | 2 | . | . | . | .
COc1cccc(NC(=S)Nc2cc(C)cc(C)n2)c1 | 6 | -41 | -90 | -2 | 31* | 30* | 39* | . | .
CCC(C)Nc1nc(-c2ccccn2)nc2ccccc12 (centres undefined) | -3 | 38* | 100* | -2 | 2 | . | . | 99* | 56 | VP16 Luc counter=-12;COUP-TFII conf=3
Cc1ccc(S(=O)(=O)Nc2ncnc3sc(C)c(C)c23)cc1 | -2 | 2 | 0 | -8 | 2 | . | . | . | .
CC(=O)Nc1ccc(NC(=O)C(C)OC(=O)/C(C#N)=C/c2ccc(N(C)C)cc2)cc1 (centres undefined) | 8.0* | -25 | -46 | -6 | 34* | 30* | 30* | . | . | SMARCA2 conf=8.7*;GAL4-VP16 Luc=7.3*
CC1c2cc3c(cc2CCN1C(=O)c1ccc(C(F)(F)F)cc1)OCCCO3 (centres undefined) | -3 | 3 | 59 | 1 | -2 | . | . | 21 | 39
CC(C)(C)c1cc(=O)n(-c2ccccc2)[nH]1 | -1 | 16 | 7 | -6 | 29* | -4 | 1 | . | .
CC(c1ccccc1)n1cc(C(=O)N2CCCC2)nn1 (centres undefined) | 0 | 7 | . | . | . | . | . | . | .
O=C(CNS(=O)(=O)c1ccccc1)N1CCN(c2ccccn2)CC1 | 4 | -10 | . | . | . | . | . | . | .
CCOC(=O)c1cc2c(=O)n3cccc(C)c3nc2n(CC(C)C)c1=NC(=O)c1ccco1 | 4 | -10 | 4 | -4 | 3 | . | . | . | .
CC(=O)c1ccc(OCc2cc(C(=O)N3CC[C@@H]4CCCC[C@H]4C3)no2)cc1 | 5 | -7 | -80 | -4 | 1 | . | . | . | .
O=C(NCc1ccncc1)Nc1ccc2c(c1)OCO2 | 3 | -10 | -7 | -6 | 2 | . | . | . | .
Cc1ccc(OCc2nc(-c3ccc(Cl)cc3)n[nH]2)cc1 | 4 | -27 | -50 | -7 | 0 | . | . | . | .
O=C(OCC#CCSc1nnc(-c2cccc3ccccc23)o1)c1ccc(Cl)c(C(F)(F)F)c1 | . | -11 | . | . | . | . | . | . | .
SMILES | SMARCA2 act | COUP-TFII inh | NR2E3 ag-1 | GalR3 antagonist | NR2E3 ag-2 | NR2E3 ag confirm-1 | PPARg-NCOR2 ag | NR2E3 ag confirm-2 | VP16 counter | others
CC(c1c[nH]c2ccccc12)c1c[nH]c2ccc(Br)cc12 (centres undefined) | 0 | -4 | . | . | . | . | . | . | .
C=CCN1C(=O)[C@@H](CC(=O)NCC23CC4CC(CC(C4)C2)C3)[C@]2(C(=O)OCC)CCCCC/C=C/12 | -3 | -7 | . | . | . | . | . | . | .
O=C(CSc1nc2ccccc2c(=O)n1-c1ccccc1Cl)Nc1cccc(S(=O)(=O)N2CCOCC2)c1 | -1 | -11 | -7 | -1 | 25* | -6 | -8 | . | .
Nc1ccc2nc(-c3ccc(-c4nc5ccc(N)cc5[nH]4)cc3)[nH]c2c1 | -3 | 12 | . | -9 | 24* | 10 | 4 | . | .
Clc1ccccc1-c1nnc2sc(CCc3ccccc3)nn12 | -3 | 13 | 1 | -6 | 2 | . | . | . | .
Cc1cc(N2C(=O)C(O)=C(C(=O)c3cc4ccccc4o3)C2c2ccc(Cl)cc2)no1 (centres undefined) | 1 | -18 | 51 | -8 | 29* | 35* | 39* | 88* | 59
COc1ccc(/C=C2/CSC/C(=C/c3ccc(OC)c(OC)c3)C2=O)cc1OC | 1 | 73* | 64 | 3 | . | . | . | 38 | 29 | VP16 Luc counter=57*;COUP-TFII conf=97*
O=C(/C=C/c1cccc(Cl)c1)NCCc1ccccc1 | 3 | -23 | -72 | -2 | 2 | . | . | . | .
C=CCN1[C@H](C#N)[C@@H](c2ccc(C#Cc3cccnc3)cc2)[C@H]1CO | 0 | 7 | . | . | . | . | . | . | .
Cc1ccccc1NC(=O)c1sc2nc(N3CCOCC3)c3c(c2c1N)CCCC3 | 2 | -16 | -89 | 3 | 23* | -10 | 3 | . | .
O=S1(=O)c2ccc(N3CC[C@@H](O)C3)cc2O[C@H]2CCN1C2 | 0 | 2 | . | . | . | . | . | . | .
